In ChEMBL document CHEMBL1921709, “Synthesis and activity of new macrolones: conjugates between 6(7)-(2'-aminoethyl)-amino-1-cyclopropyl-3-carboxylic acid (2'-hydroxyethyl) amides and 4″-propenoyl-azithromycin” (2011) one finds MIC data, which are given here for one compound.

Common to all, as to assay type: functional
In experiment [1] the test system is Staphylococcus aureus. In words: Antibacterial activity against erythromycin-sensitive Staphylococcus aureus ATCC 13709 by broth microdilution method. In short, it runs like this: (§1)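 Broth microdilution following CLSI guidelines, using two-fold serial dilutions of compound. Bacteria were first grown on appropriate agar plates. Read-out is growth inhibition, reported as MIC.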
For orientation: In broth dilution the organism is exposed to a series of concentrations in liquid medium.

Experiment [2] concerns Streptococcus pneumoniae. In words: Antibacterial activity against erythromycin-sensitive Streptococcus pneumoniae SP 030 by broth microdilution method. In short, it runs like this: (§2)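 Broth microdilution following CLSI guidelines, except that 5% horse serum replaced lysed blood in the Streptococcus medium. Two-fold serial dilutions of compound were used. Bacteria were first grown on appropriate agar plates. Read-out is growth inhibition, reported as MIC.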

For experiment [3], the system named is Streptococcus pyogenes. In words: Antibacterial activity against erythromycin-sensitive Streptococcus pyogenes 3565 by broth microdilution method. In short, it runs like this: as §2
For experiment [4], the system named is Staphylococcus aureus. Nature of the experiment: Antibacterial activity against efflux-mediated macrolide-resistant Staphylococcus aureus PK1 by broth microdilution method. In short, it runs like this: (§3)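 Standard CLSI broth microdilution MIC test with automated double dilutions of compound. Bacteria were pre-grown on appropriate agar plates.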
Experiment [5] deals with Streptococcus pneumoniae. In words: Antibacterial activity against efflux-mediated macrolide-resistant Streptococcus pneumoniae Ci137 by broth microdilution method. A digest of the protocol: (§4)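 CLSI broth microdilution MIC with automated double dilutions of compound. The medium was supplemented with 5% horse serum in place of lysed blood. Bacteria were pre-grown on appropriate agar plates.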

In experiment [6] the test system is Streptococcus pyogenes. In words: Antibacterial activity against efflux-mediated macrolide-resistant Streptococcus pyogenes Finland 2 by broth microdilution method. In short, it runs like this: as §4
The test system of experiment [7] is Staphylococcus aureus. In words: Antibacterial activity against inducible macrolide, lincosamide and streptogramin B-resistant Staphylococcus aureus 90256/97 by broth microdilution method. In short, it runs like this: as §3
The subject of experiment [8] is Streptococcus pneumoniae. Nature of the experiment: Antibacterial activity against inducible macrolide-resistant, constitutive lincosamide and streptogramin-resistant Streptococcus pneumoniae 134 GR M by broth microdilution method. A digest of the protocol:
as §4

For experiment [9], the system named is Streptococcus pyogenes. In words: Antibacterial activity against inducible macrolide-lincosamide-streptogramin B resistant Streptococcus pyogenes Finland 11 by broth microdilution method. In short, it runs like this: as §4
The test system of experiment [10] is Streptococcus pneumoniae. In words: Antibacterial activity against constitutive macrolide, lincosamide, streptogramin-resistant Streptococcus pneumoniae 58 spain by broth microdilution method. In short, it runs like this: as §4
Experiment [11] has as its system Streptococcus pyogenes. Nature of the experiment: Antibacterial activity against constitutive macrolide, lincosamide, streptogramin-resistant Streptococcus pyogenes 166 GR-Micro by broth microdilution method. In short, it runs like this: as §4
For experiment [12], the system named is Staphylococcus aureus. Nature of the experiment: Antibacterial activity against constitutive macrolide, lincosamide, streptogramin-resistant Staphylococcus aureus PK2 by broth microdilution method. In short, it runs like this: as §3
Experiment [13] deals with Haemophilus influenzae. In words: Antibacterial activity against Haemophilus influenzae ATCC 49247 by broth microdilution method. In short, it runs like this:
as §1

Experiment [14] deals with Moraxella catarrhalis. In words: Antibacterial activity against Moraxella catarrhalis ATCC 23246 by broth microdilution method. In short, it runs like this:
as §1

Converted amounts (≈) assume the structure as drawn. Some results are limits rather than exact numbers.

Turning to `CC[C@H]1OC(=O)[C@H](C)[C@@H](O[C@H]2C[C@@](C)(OC)[C@@H](O)[C@H](C)O2)[C@H](C)[C@@H](O[C@@H]2O[C@H](C)C[C@H](N(C)C)[C@H]2O)[C@](C)(O)C[C@@H](C)CN(C)[C@H](C)[C@@H](O)[C@]1(C)O` [AZITHROMYCIN], the MIC in experiment [1] is 0.5 µg/mL (≈ 0.668 µM); in experiment [2], no more than 0.125 µg/mL; in [3], no more than 0.125 µg/mL; in experiment [4] it was greater than 64 µg/mL; in experiment [5] it was 8 µg/mL (≈ 10.7 µM); in [6], 8 µg/mL (≈ 10.7 µM). In addition, the MIC in experiment [7] is greater than 64 µg/mL; in [8] it was greater than 64 µg/mL; in experiment [9], 16 µg/mL (≈ 21.4 µM); in experiment [10] it was greater than 64 µg/mL; in experiment [11], greater than 64 µg/mL; in [12], greater than 64 µg/mL. Moreover, the MIC in experiment [13] was 1 µg/mL (≈ 1.34 µM); in experiment [14], no more than 0.125 µg/mL.
